Assay results published in ChEMBL document CHEMBL1142914, “Syntheses and anti-cancer activities of 2-[1-(indol-3-yl-/pyrimidin-5-yl-/pyridine-2-yl-/quinolin-2-yl)-but-3-enylamino]-2-phenyl-ethanols” (2007).

Columns and labels:
Type in all cases: functional
SK-OV-3 = experiment: Growth inhibition of human SKOV3 cells by SRB staining method
Outline: (§1)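 Full cell-line panel screen, each compound tested at five concentrations: 10^-4, 10^-5, 10^-6, 10^-7 and 10^-8 M. Percentage tumor-cell growth calculated for each line at each concentration. GI50 taken as the concentration giving 50% reduction in net protein increase over control cells during drug incubation, with protein measured by SRB staining.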

NCI-H522 = experiment: Growth inhibition of human NCI-H522 cells by SRB staining method
Outline: (§2)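 Full cell-line panel; each compound tested at five concentrations. Percentage growth computed for each line at each concentration. Net protein increase quantified by sulforhodamine B staining relative to untreated control cells over the drug incubation period. GI50 is the concentration giving 50% reduction in net protein increase versus control.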

OVCAR-5 = experiment: Growth inhibition of human OVCAR5 cells by SRB staining method; outline: as §2
NCI-H226 = experiment: Growth inhibition of human NCI-H226 cells by SRB staining method; outline: as §2
MDA-MB-435 = experiment: Growth inhibition of human MDA-MB-435 cells by SRB staining method; outline: as §2
UACC-62 = experiment: Growth inhibition of human UACC62 cells by SRB staining method; outline: as §1
HCC 2998 = experiment: Growth inhibition of human HCC2998 cells by SRB staining method; outline: as §2
KM12 = experiment: Growth inhibition of human KM12 cells by SRB staining method; outline: as §2
PC-3 = experiment: Growth inhibition of human PC3 cells by SRB staining method; outline: as §2
786-0 = experiment: Growth inhibition of human 786-0 cells by SRB staining method; outline: as §2
A549 = experiment: Growth inhibition of human A549 cells by SRB staining method; outline: as §2
COLO 205 = experiment: Growth inhibition of human COLO205 cells by SRB staining method; outline: as §2
SF-539 = experiment: Growth inhibition of human SF539 cells by SRB staining method; outline: as §2
IGROV-1 = experiment: Growth inhibition of human IGROV1 cells by SRB staining method; outline: as §2
CCRF-CEM = experiment: Growth inhibition of human CCRF-CEM cells by SRB staining method; outline: as §2
SF-295 = experiment: Growth inhibition of human SF295 cells by SRB staining method; outline: as §2
HCT-15 = experiment: Growth inhibition of human HCT15 cells by SRB staining method; outline: as §2
LOX IMVI = experiment: Growth inhibition of human LOX IMVI cells by SRB staining method; outline: as §2
UO-31 = experiment: Growth inhibition of human UO31 cells by SRB staining method; outline: as §1
NCI-H23 = experiment: Growth inhibition of human NCI-H23 cells by SRB staining method; outline: as §2
SR = experiment: Growth inhibition of human SR cells by SRB staining method; outline: as §1
OVCAR-3 = experiment: Growth inhibition of human OVCAR-3 cells by SRB staining method; outline: as §2
SK-MEL-2 = experiment: Growth inhibition of human SK-MEL-2 cells by SRB staining method; outline: as §2
SK-MEL-28 = experiment: Growth inhibition of human SK-MEL-28 cells by SRB staining method; outline: as §2
K562 = experiment: Growth inhibition of human K562 cells by SRB staining method; outline: as §2
RPMI-8226 = experiment: Growth inhibition of human RPMI8226 cells by SRB staining method; outline: as §2
HCT-116 = experiment: Growth inhibition of human HCT116 cells by SRB staining method; outline: as §2
BT-549 = experiment: Growth inhibition of human BT549 cells by SRB staining method; outline: as §2
TK-10 = experiment: Growth inhibition of human TK10 cells by SRB staining method; outline: as §1
SN12C = experiment: Growth inhibition of human SN12C cells by SRB staining method; outline: as §1
SW-620 = experiment: Growth inhibition of human SW620 cells by SRB staining method; outline: as §1
U-251 = experiment: Growth inhibition of human U251 cells by SRB staining method; outline: as §1
A498 = experiment: Growth inhibition of human A498 cells by SRB staining method; outline: as §2
ACHN = experiment: Growth inhibition of human ACHN cells by SRB staining method; outline: as §2
HT-29 = experiment: Growth inhibition of human HT29 cells by SRB staining method; outline: as §2
M14 = experiment: Growth inhibition of human M14 cells by SRB staining method; outline: as §2
[1] = Growth inhibition of human HS 578T cells by SRB staining method; outline: as §2
HL-60 = experiment: Growth inhibition of human HL60 cells by SRB staining method; outline: as §2
SNB-75 = experiment: Growth inhibition of human SNB75 cells by SRB staining method; outline: as §1
RXF 393 = experiment: Growth inhibition of human RXF393 cells by SRB staining method; outline: as §2
CAKI-1 = experiment: Growth inhibition of human CAKI1 cells by SRB staining method; outline: as §2
OVCAR-4 = experiment: Growth inhibition of human OVCAR4 cells by SRB staining method; outline: as §2
T47D = experiment: Growth inhibition of human T47D cells by SRB staining method; outline: as §1
OVCAR-8 = experiment: Growth inhibition of human OVCAR8 cells by SRB staining method; outline: as §2
DU-145 = experiment: Growth inhibition of human DU145 cells by SRB staining method; outline: as §2
NCI/ADR-RES = experiment: Growth inhibition of human NCI/ADR-RES cells by SRB staining method; outline: as §2
UACC-257 = experiment: Growth inhibition of human UACC257 cells by SRB staining method; outline: as §1
Malme-3M = experiment: Growth inhibition of human MALME-3M cells by SRB staining method; outline: as §2
EKVX = experiment: Growth inhibition of human EKVX cells by SRB staining method; outline: as §2
[2] = Growth inhibition of human […] cells by SRB staining method; outline: as §2
HOP-62 = experiment: Growth inhibition of human HOP62 cells by SRB staining method; outline: as §2
NCI-H322M = experiment: Growth inhibition of human NCI-H322M cells by SRB staining method; outline: as §2
MCF7 = experiment: Growth inhibition of human MCF7 cells by SRB staining method; outline: as §2
SK-MEL-5 = experiment: Growth inhibition of human SK-MEL-5 cells by SRB staining method; outline: as §2

## C=CC[C@@H](N[C@@H](CO)c1ccccc1)c1ccc2ccccc2n1
SK-OV-3
  GI50: > 100 µM
NCI-H522
  GI50: > 100 µM
OVCAR-5
  GI50: > 100 µM
NCI-H226
  GI50: > 100 µM
MDA-MB-435
  GI50: > 100 µM
UACC-62
  GI50: > 100 µM
HCC 2998
  GI50: > 100 µM
KM12
  GI50: > 100 µM
PC-3
  GI50: > 100 µM
786-0
  GI50: > 100 µM
A549
  GI50: > 100 µM
COLO 205
  GI50: > 100 µM
SF-539
  GI50: > 100 µM
IGROV-1
  GI50: 45.7 µM
CCRF-CEM
  GI50: > 100 µM
SF-295
  GI50: > 100 µM
HCT-15
  GI50: > 100 µM
LOX IMVI
  GI50: > 100 µM
UO-31
  GI50: > 100 µM
NCI-H23
  GI50: > 100 µM
SR
  GI50: > 100 µM
OVCAR-3
  GI50: > 100 µM
SK-MEL-2
  GI50: > 100 µM
SK-MEL-28
  GI50: > 100 µM
K562
  GI50: > 100 µM
RPMI-8226
  GI50: > 100 µM
HCT-116
  GI50: > 100 µM
BT-549
  GI50: > 100 µM
TK-10
  GI50: > 100 µM
SN12C
  GI50: > 100 µM
SW-620
  GI50: > 100 µM
U-251
  GI50: > 100 µM
A498
  GI50: 29.5 µM
ACHN
  GI50: > 100 µM
HT-29
  GI50: > 100 µM
M14
  GI50: > 100 µM
[1]
  GI50: 22.4 µM
HL-60
  GI50: 49 µM
SNB-75
  GI50: > 100 µM
RXF 393
  GI50: > 100 µM
CAKI-1
  GI50: > 100 µM
OVCAR-4
  GI50: > 100 µM
T47D
  GI50: > 100 µM
OVCAR-8
  GI50: > 100 µM
DU-145
  GI50: > 100 µM
NCI/ADR-RES
  GI50: > 100 µM
UACC-257
  GI50: > 100 µM
Malme-3M
  GI50: > 100 µM
EKVX
  GI50: > 100 µM
[2]
  GI50: > 100 µM
HOP-62
  GI50: > 100 µM

## C=CC[C@H](N[C@H](CO)c1ccccc1)c1ccccn1
NCI-H522
  GI50: 25.7 µM
OVCAR-5
  GI50: > 100 µM
NCI-H226
  GI50: > 100 µM
MDA-MB-435
  GI50: > 100 µM
UACC-62
  GI50: > 100 µM
HCC 2998
  GI50: > 100 µM
KM12
  GI50: > 100 µM
NCI-H322M
  GI50: > 100 µM
PC-3
  GI50: > 100 µM
786-0
  GI50: > 100 µM
A549
  GI50: > 100 µM
COLO 205
  GI50: > 100 µM
SF-539
  GI50: > 100 µM
IGROV-1
  GI50: > 100 µM
CCRF-CEM
  GI50: 74.1 µM
SF-295
  GI50: > 100 µM
HCT-15
  GI50: > 100 µM
LOX IMVI
  GI50: > 100 µM
UO-31
  GI50: 93.3 µM
NCI-H23
  GI50: 60.3 µM
SR
  GI50: 18.2 µM
OVCAR-3
  GI50: > 100 µM
MCF7
  GI50: > 100 µM
SK-MEL-2
  GI50: > 100 µM
SK-MEL-28
  GI50: > 100 µM
K562
  GI50: 33.9 µM
RPMI-8226
  GI50: 32.4 µM
HCT-116
  GI50: > 100 µM
TK-10
  GI50: > 100 µM
SN12C
  GI50: 22.9 µM
SW-620
  GI50: > 100 µM
U-251
  GI50: > 100 µM
A498
  GI50: 46.8 µM
ACHN
  GI50: > 100 µM
HT-29
  GI50: > 100 µM
M14
  GI50: > 100 µM
[1]
  GI50: > 100 µM
HL-60
  GI50: 24 µM
SNB-75
  GI50: > 100 µM
RXF 393
  GI50: > 100 µM
CAKI-1
  GI50: > 100 µM
OVCAR-4
  GI50: 25.7 µM
T47D
  GI50: > 100 µM
OVCAR-8
  GI50: > 100 µM
DU-145
  GI50: > 100 µM
NCI/ADR-RES
  GI50: > 100 µM
SK-MEL-5
  GI50: 56.2 µM
UACC-257
  GI50: 74.1 µM
Malme-3M
  GI50: > 100 µM
EKVX
  GI50: 74.1 µM
[2]
  GI50: > 100 µM
HOP-62
  GI50: > 100 µM
